pIC50: −log10 of the molar value. Calls of active or inactive are those of the source. The rule behind the calls is not given here.
Assays:
[1] = Inhibition of recombinant human full length GST-tagged group-7B PLA2 expressed in Escherichia coli Rosetta(DE3) pLysS using 2-thio-PAF as substrate preincubated for 30 min followed by substrate addition measured every minute for 10 mins by DNTB reagent based assay
Method in brief: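 Recombinant PLA2-VIIB purified in-house, preincubated 30 min at room temperature with compound and DTNB (10 µL of 2 mM). Substrate solution (50 µM 2-thio-PAF, 50 mM Tris pH 7.2, 1 mM EGTA) then added and absorbance read at 412 nm. IC50 determined.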

[2] = molecular target: T1, Platelet-activating factor acetylhydrolase (Rattus norvegicus) (UniProt A6JJ35); test: Inhibition of Lp-PLA2 in rat plasma at 50 nM using 2-thio-PAF as substrate preincubated for 30 min followed by substrate addition measured every minute for 10 mins by DNTB reagent based assay relative to control
T1 sequence (whole entry): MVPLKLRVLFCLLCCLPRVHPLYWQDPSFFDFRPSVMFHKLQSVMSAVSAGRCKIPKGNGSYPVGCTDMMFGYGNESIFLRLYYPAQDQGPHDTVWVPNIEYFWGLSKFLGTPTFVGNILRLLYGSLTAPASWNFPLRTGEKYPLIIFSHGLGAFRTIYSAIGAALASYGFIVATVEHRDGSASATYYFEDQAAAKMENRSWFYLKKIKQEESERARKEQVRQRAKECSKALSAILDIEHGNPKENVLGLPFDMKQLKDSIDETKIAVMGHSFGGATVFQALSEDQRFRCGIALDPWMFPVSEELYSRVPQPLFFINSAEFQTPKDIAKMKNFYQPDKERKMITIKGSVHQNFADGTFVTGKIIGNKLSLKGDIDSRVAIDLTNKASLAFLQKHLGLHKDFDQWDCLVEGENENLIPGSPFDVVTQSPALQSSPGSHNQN
Method in brief: (§1)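 Rat plasma added directly as enzyme source and preincubated 30 min at room temperature with inhibitor at 250 or 50 nM and DTNB (10 µL of 2 mM). Reaction started with substrate solution: 50 µM 2-thio-PAF, 50 mM Tris pH 7.2, 1 mM EGTA. Thiol release read at 412 nm; percent inhibition calculated.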

[3] = molecular target: T1, Platelet-activating factor acetylhydrolase (Rattus norvegicus); test: Inhibition of Lp-PLA2 in rat plasma at 250 nM using 2-thio-PAF as substrate preincubated for 30 min followed by substrate addition measured every minute for 10 mins by DNTB reagent based assay by DNTB reagent based assay relative to control; method in brief: as §1
[4] = species on record: Rattus norvegicus; details: Sprague-Dawley, 25 mg/kg
[5] = species on record: Rattus norvegicus; details: Sprague-Dawley, 25 mg/kg; remark: listed apart in the source
[6] = species on record: Rattus norvegicus; details: Sprague-Dawley, 25 mg/kg; remark: listed apart in the source
[7] = molecular target: T2, Platelet-activating factor acetylhydrolase (Homo sapiens) (UniProt Q13093); details: 1000 uM
T2 sequence (whole entry): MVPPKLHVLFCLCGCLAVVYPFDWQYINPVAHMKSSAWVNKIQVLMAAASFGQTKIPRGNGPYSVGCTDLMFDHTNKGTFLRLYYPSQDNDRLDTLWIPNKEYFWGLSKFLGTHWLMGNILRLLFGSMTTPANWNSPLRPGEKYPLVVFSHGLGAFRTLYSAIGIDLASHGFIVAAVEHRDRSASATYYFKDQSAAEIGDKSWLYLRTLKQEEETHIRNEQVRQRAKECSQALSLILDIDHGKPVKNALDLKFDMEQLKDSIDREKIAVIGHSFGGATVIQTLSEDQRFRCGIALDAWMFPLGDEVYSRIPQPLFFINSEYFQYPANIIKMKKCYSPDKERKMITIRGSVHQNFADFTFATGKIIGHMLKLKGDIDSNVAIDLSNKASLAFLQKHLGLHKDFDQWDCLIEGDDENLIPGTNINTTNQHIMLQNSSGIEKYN

[8] = molecular target: T3, Platelet-activating factor acetylhydrolase (Homo sapiens, UniProt Q13093); test: Inhibition of human recombinant GST-tagged Lp-PLA2 (47 to 429 residues) expressed in Escherichia coli Rosetta(DE3) pLysS using 2-thio-PAF as substrate preincubated for 30 min followed by substrate addition measured every minute for 10 mins by DNTB reagent based assay
T3 sequence (Q13093 whole entry): T2 sequence (whole entry)

[9] = species on record: Rattus norvegicus; details: Sprague-Dawley, 3 mg/kg

pIC50 [1]	inhibition [2] [%]	inhibition [3] [%]	inhibition [7] [%]	pIC50 [8]	SMILES	inhibition [4]	inhibition [5]	inhibition [6]	inhibition [9]
< 4.60	51	80	–	–	CC(=O)NCc1ccc(S(=O)(=O)Nc2ccc(Oc3ccc(Cl)c(C(F)(F)F)c3)c(C#N)c2)cc1	–	–	–	–
< 4.60	31	67	–	–	N#Cc1cc(NS(=O)(=O)c2ccc(C(=O)O)cc2)ccc1Oc1ccc(Cl)c(C(F)(F)F)c1	–	Active	inactive	–
< 4.60	32	64	–	–	CC(=O)Nc1ccc(S(=O)(=O)Nc2ccc(Oc3ccc(Cl)c(C(F)(F)F)c3)c(C#N)c2)cc1	–	–	–	–
< 4.60	15	45	–	–	CC(=O)N(C)c1ccc(S(=O)(=O)Nc2ccc(Oc3ccc(Cl)c(C(F)(F)F)c3)c(C#N)c2)cc1	–	–	–	–
< 4.60	11	42	–	–	CC(=O)Nc1ccc(S(=O)(=O)Nc2ccc(Oc3ccc(C#N)c(C(F)(F)F)c3)c(C#N)c2)cc1	–	–	–	–
< 4.60	23	55	–	–	CC(=O)Nc1ccc(S(=O)(=O)Nc2ccc(Oc3ccc(F)c(C(F)(F)F)c3)c(C#N)c2)cc1	–	–	–	–

Continued, compound first:

SMILES	pIC50 [1]	inhibition [2] [%]	inhibition [3] [%]	inhibition [7] [%]	pIC50 [8]	inhibition [4]	inhibition [5]	inhibition [6]	inhibition [9]
N#Cc1cc(NS(=O)(=O)c2ccc(N3CCNCC3)cc2)ccc1Oc1ccc(Cl)c(C(F)(F)F)c1	< 4.60	31	68	–	–	–	–	–	–
N#Cc1cc(NS(=O)(=O)c2ccc(N)cc2)ccc1Oc1ccc(Cl)c(C(F)(F)F)c1	< 4.60	33	67	–	–	Active	–	–	–
N#Cc1cc(NS(=O)(=O)c2ccc(NC(=O)N3CCOCC3)cc2)ccc1Oc1ccc(Cl)c(C(F)(F)F)c1	< 4.60	27	64	–	–	–	–	–	–
CS(=O)(=O)Nc1ccc(F)c(F)c1	–	–	–	55	3.00	–	–	–	–
N#Cc1cc(NS(=O)(=O)c2ccc(N3CCOCC3)cc2)ccc1Oc1ccc(Cl)c(C(F)(F)F)c1	< 4.60	17	48	–	–	–	–	–	–
CCN(CC)CCN(Cc1ccc(-c2ccc(C(F)(F)F)cc2)cc1)C(=O)Cn1c(SCc2ccc(F)cc2)nc(=O)c2c1CCC2 [DARAPLADIB]	5.70	98	97	–	–	–	–	–	Active

Source: ChEMBL document CHEMBL4024767, “Structure-Guided Discovery of Novel, Potent, and Orally Bioavailable Inhibitors of Lipoprotein-Associated Phospholipase A2” (J Med Chem, 2017)
